Results taken from paper PMC3887510 (Journal of the American Chemical Society, 2013).
pIC50: −log10 of the molar value. Entries after “also recorded” stand apart in the source; their conditions may differ.

Assays:
AgrC-III [1] = biological target: T1, AgrC-III (Staphylococcus aureus, UniProt O33590); settings: read-out: AgrC-III antagonism IC50 value (CI); S. aureus AH1747 group-III P3-gfp reporter; CI = 95% confidence interval; cited from earlier work
[2] = test system: chimeric AgrC-III-IV receptor; test: AgrC-III agonism assay; type: cell-based, Staphylococcus aureus; settings: S. aureus RN9532 reporter strain
Procedure, shortened: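 Uses an agr-null group-I strain carrying a P3-blaZ reporter plasmid. The chimeric receptor joins the group-III AgrC N-terminal sensor domain to the group-IV AgrC C-terminal histidine kinase domain, followed by the agrA coding sequence. Test peptides were serially diluted from stock to give dose-response data. β-lactamase activity was the read-out (modified literature assay), and EC50 was calculated from the curves.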

[3] = test system: constitutively active AgrC-I receptor mutant; settings: cited from earlier work
AgrC-III [4] = biological target: T1, AgrC-III; settings: cited from earlier work
AgrC-III [5] = biological target: T1, AgrC-III; test: AgrC-III antagonism assay; type: cell-based; settings: ratio of IC50 values vs AIP-III D4A

I-N-(C-A-F-L-L) [AIP-III D4A]
pIC50 (AgrC-III [1]): 10.30

Y-S-T-(C-Y-F-I-M) [AIP-IV]
pIC50 (AgrC-III [1]): 9.34 | AgrC-III agonistic activity in words [2]: inactivity | mode of action on constitutively active AgrC-I receptor mutant [3]: neutral antagonists

I-N-(C-D-F-L-dL) [AIP-III D-L7]
AgrC-III agonistic activity in words [2]: agonistic activity; also recorded: able to activate AgrC-III (with analogous activity as AIP-III | AgrC-III agonism EC50 value relative to AIP-III ([2]; Figure S-2): comparable to AIP-III

G-V-N-A-(C-S-S-L-F) [AIP-II]
pIC50 (AgrC-III [1]): 9.27 | AgrC-III agonistic activity in words [2]: inactivity | mode of action on constitutively active AgrC-I receptor mutant [3]: inverse agonist

I-N-(C-D-F-L-L) [AIP-III]
mode of action on constitutively active AgrC-I receptor mutant [3]: neutral antagonists

Y-S-T-(C-D-F-I-M) [AIP-I]
pIC50 (AgrC-III [1]): 9.28 | fold less active as AgrC-III inhibitor relative to AIP-I D5A (AgrC-III [4]): 10 fold | fold weaker / reduced AgrC-III inhibitory activity relative to AIP-III D4A (AgrC-III [5]): 10 fold | AgrC-III agonistic activity in words [2]: inactivity
